Published values from different studies.
Target: Tyrosine-protein kinase receptor UFO (AXL, Homo sapiens, UniProt P30530)
Concentration: 1 µM
Sequence (P30530 26-894, as in one of the studies): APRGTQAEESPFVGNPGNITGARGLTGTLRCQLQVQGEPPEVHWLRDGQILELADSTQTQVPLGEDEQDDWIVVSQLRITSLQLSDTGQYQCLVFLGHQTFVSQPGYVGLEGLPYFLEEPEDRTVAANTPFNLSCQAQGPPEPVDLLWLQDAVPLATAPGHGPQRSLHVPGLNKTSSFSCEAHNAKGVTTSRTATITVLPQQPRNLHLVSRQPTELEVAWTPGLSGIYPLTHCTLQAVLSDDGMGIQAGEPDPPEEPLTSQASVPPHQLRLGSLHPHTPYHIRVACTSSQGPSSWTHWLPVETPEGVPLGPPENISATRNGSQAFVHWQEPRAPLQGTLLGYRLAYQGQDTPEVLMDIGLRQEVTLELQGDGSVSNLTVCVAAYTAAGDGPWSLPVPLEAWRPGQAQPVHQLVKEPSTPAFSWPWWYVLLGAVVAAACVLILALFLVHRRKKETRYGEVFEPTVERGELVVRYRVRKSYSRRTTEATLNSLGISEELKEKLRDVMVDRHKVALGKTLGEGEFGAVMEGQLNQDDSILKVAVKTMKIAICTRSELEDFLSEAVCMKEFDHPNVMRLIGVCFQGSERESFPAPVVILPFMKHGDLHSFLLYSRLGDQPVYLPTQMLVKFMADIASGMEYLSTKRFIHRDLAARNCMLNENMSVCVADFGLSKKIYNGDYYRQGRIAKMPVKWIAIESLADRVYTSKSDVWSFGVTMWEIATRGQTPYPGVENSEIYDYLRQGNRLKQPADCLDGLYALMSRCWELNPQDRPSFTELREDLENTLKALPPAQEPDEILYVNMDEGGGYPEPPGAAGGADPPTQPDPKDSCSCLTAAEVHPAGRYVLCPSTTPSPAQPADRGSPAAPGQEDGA

assay | measurement | result | Structure (SMILES)
enzyme activity, inhibitor | remaining activity | 27.6% | C#Cc1cnc(Nc2ccc(CO)nc2)nc1Nc1ccccc1S(C)(=O)=NC#N (centres unmarked)
binding, competition with immobilised ligand | remaining binding | 81% | C[C@H]1CC[C@H](n2c3cnccc3c3cnc(Nc4ccc5c(n4)CCN(C(=O)CO)C5)nc32)CC1
enzyme activity, inhibitor | inhibition | 34% | C=CC(=O)N1CCC[C@@H](n2nc(-c3ccc(Oc4ccccc4)cc3)c3c(N)ncnc32)C1
binding, competition with immobilised ligand | remaining binding | 98% | C[C@]1(O)CCCN(c2nc(Nc3ccc(S(=O)(=O)N[C@H]4CC[C@H](CN5CCN(c6ccc(C7CCC(=O)NC7=O)cc6F)CC5)CC4)cc3Cl)ncc2C(F)(F)F)C1 (some centres unmarked)
binding, competition with immobilised ligand | remaining binding | 9.7% | CN1CCN(C(=O)c2ccc(NC(=O)Nc3ccc(N(C)c4ccnc(Nc5ccc(CS(C)(=O)=O)cc5)n4)cc3)cc2)CC1
binding, competition with immobilised ligand | remaining binding | 56% | Cc1cc(S(=O)(=O)N[C@H]2CC[C@H](CN3CCN(c4ccc(C5CCC(=O)NC5=O)cc4F)CC3)CC2)ccc1Nc1ncc(C(F)(F)F)c(N2CCC[C@](C)(O)C2)n1 (some centres unmarked)
enzyme activity, inhibitor | inhibition | 0% | C=CC(=O)N1CCC([C@@H]2CCNc3c(C(N)=O)c(-c4ccc(Oc5ccccc5)cc4)nn32)CC1
enzyme activity, inhibitor | remaining activity | 26.1% | C#Cc1cnc(Nc2ccnc(CO)c2)nc1Nc1ccccc1S(C)(=O)=NC#N (centres unmarked)
